Laboratory results published in ChEMBL document CHEMBL3399929 (Bioorg Med Chem, 2015).
≈ marks a conversion by molar mass, not a printed value.

Tests used:
[1] = Inhibition of Mycobacterium smegmatis TMC 607 ATP synthase incubated for 10 mins prior to NADH addition measured after 1 hr by luminescence assay; design: species or system Mycolicibacterium smegmatis; conditions: read-out: IC50
[2] = system: Mycobacterium tuberculosis; experiment: Antimycobacterial activity against Mycobacterium tuberculosis H37Rv after 4 weeks by agar dilution assay; type: functional; conditions: for MIC: Mycobacterium tuberculosis, H37Rv, 672 h, read-out: MIC100
How it was run: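 Agar dilution method. DMSO stocks (5 mg/mL) were serially diluted in DMSO, and 0.1 mL of each was mixed into 1.9 mL Middlebrook 7H10 agar with OADC and set as slants. Each tube received about 10^5 bacilli from a 3-week Lowenstein–Jensen culture suspended in saline with 0.05% Tween-80. Tubes were incubated at 37 °C for 4 weeks. MIC was the lowest concentration with no visible growth.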

[3] = Cytotoxicity against African green monkey Vero cells after 72 hrs yb resazurin assay; type: cell-based; conditions: chlorocebus sabaeus
How it was run: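 Vero cells were seeded overnight in RPMI with 10% heat-inactivated FBS at 37 °C, 5% CO2. Cells were exposed in triplicate to concentrations from 100 to 1.56 µg/mL for 72 h. Resazurin (0.1%) was then added for 4–5 h, and fluorescence was read at ex 530/em 590 nm. CC50 was derived from the fluorescence plot.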

[4] = Selectivity index, ratio of CC50 for African green monkey Vero cells to MIC100 for Mycobacterium tuberculosis H37Rv; type: toxicity, cell-based; conditions: read-out: Selectivity Index
How it was run: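 Selectivity index is CC50 from the Vero resazurin assay divided by the agar-dilution MIC against H37Rv.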

[5] = Cytotoxicity against mouse bone marrow macrophages […]; type: cell-based; conditions: macrophage
[6] = system: Mycobacterium tuberculosis H37Rv; experiment: Inhibition of Mycobacterium tuberculosis H37Rv ATP synthase assessed as reduction in total ATP content at 0.5 ug/ml after 18 hrs by bead-vortexing settling method
How it was run: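 H37Rv was declumped by bead-vortexing and settling, adjusted to McFarland 1, then diluted 100-fold. Portions of 1 mL in tubes with 0.5 mm glass beads were exposed to compound for 18 h at 37 °C. Samples were heated 8–10 min, chilled on ice, and bead-beater lysed. Cleared lysate ATP was measured by luciferase assay.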

Row | SMILES | IC50 [1] [nM] | other results
1 | CCN(CC)Cc1cc(N(c2cc(C)nc3cc(Cl)ccc23)S(=O)(=O)c2ccc(Cl)cc2)ccc1O | 530 | MIC100 [2]: 6.25 µg/mL (≈ 11.5 µM); CC50 at 72 h [3]: > 300 µg/mL; selectivity ratio [4]: > 48; Activity [5]: Non-toxic
2 | CCN(CC)Cc1cc(N(c2cc(C)nc3cc(Cl)ccc23)S(=O)(=O)c2cc(C)cc(C)c2)ccc1O | 1830 | –
3 | CCN(CC)Cc1cc(N(c2cc(C)nc3cc(Cl)ccc23)S(=O)(=O)c2ccc3ccccc3c2)ccc1O | 920 | MIC [2]: > 25 µg/mL
4 | CCN(CC)Cc1cc(N(c2cc(C)nc3cc(Cl)ccc23)S(=O)(=O)c2cc(Cl)ccc2Cl)ccc1O | 1340 | –
5 | CCN(CC)Cc1cc(N(c2cc(C)nc3cc(Cl)ccc23)S(=O)(=O)c2cccs2)ccc1O | 1570 | –
6 | CCN(CC)Cc1cc(N(c2cc(C)nc3cc(Cl)ccc23)S(=O)(=O)c2cccc3cccnc23)ccc1O | 1850 | –
7 | CCN(CC)Cc1cc(N(c2cc(C)nc3cc(Cl)ccc23)S(=O)(=O)c2c(C)cc(C)cc2C)ccc1O | 1040 | –
8 | CO[C@H]1/C=C/O[C@@]2(C)Oc3c(C)c(O)c4c(O)c(c(/C=N/N5CCN(C)CC5)c(O)c4c3C2=O)NC(=O)/C(C)=C\C=C\[C@H](C)[C@H](O)[C@@H](C)[C@@H](O)[C@@H](C)[C@H](OC(C)=O)[C@@H]1C | – | inhibition [6]: 69.6%
9 | CCN(CC)Cc1cc(N(c2cc(C)nc3cc(Cl)ccc23)S(=O)(=O)c2cccc(C(F)(F)F)c2)ccc1O | 1360 | –
10 | CCN(CC)Cc1cc(N(c2cc(C)nc3cc(Cl)ccc23)S(=O)(=O)c2ccc([N+](=O)[O-])cc2)ccc1O | 390 | MIC100 [2]: 6.25 µg/mL (≈ 11.3 µM); CC50 at 72 h [3]: 55 µg/mL (≈ 99.1 µM); selectivity ratio [4]: 18
11 | CCN(CC)Cc1cc(N(c2cc(C)nc3cc(Cl)ccc23)S(=O)(=O)c2cccc3ccccc23)ccc1O | 1000 | MIC [2]: 12.5 µg/mL (≈ 22.3 µM)
12 | CCN(CC)Cc1cc(N(c2cc(C)nc3cc(Cl)ccc23)S(=O)(=O)c2ccc(Cl)s2)ccc1O | 360 | MIC100 [2]: 6.25 µg/mL (≈ 11.4 µM)
13 | CCN(CC)Cc1cc(N(c2cc(C)nc3cc(Cl)ccc23)S(=O)(=O)c2ccc(Cl)c(Cl)c2)ccc1O | 1260 | –
14 | CCN(CC)Cc1cc(Nc2cc(C)nc3cc(Cl)ccc23)ccc1O | 5450 | MIC [2]: > 50 µg/mL
15 | CCN(CC)Cc1cc(N(c2cc(C)nc3cc(Cl)ccc23)S(=O)(=O)c2ccc(C#N)cc2)ccc1O | 740 | MIC [2]: > 12.5 µg/mL
16 | CCN(CC)Cc1cc(N(c2cc(C)nc3cc(Cl)ccc23)S(=O)(=O)[C@@]23CCC(CC2=O)C3(C)C)ccc1O | 3410 | –
17 | CCN(CC)Cc1cc(N(c2cc(C)nc3cc(Cl)ccc23)S(=O)(=O)c2c(C(C)C)cc(C(C)C)cc2C(C)C)ccc1O | 3290 | –
